Assay results of several laboratories.
Protocols differ between the studies behind these lines.
Rock2: Rho-associated protein kinase 2 (Rock2, Rattus norvegicus, UniProt Q62868)
PTGS2: Prostaglandin G/H synthase 2 (PTGS2, Homo sapiens, UniProt P35354)
SIGMAR1: Sigma non-opioid intracellular receptor 1 (SIGMAR1, Cavia porcellus, UniProt Q60492)

The inhibition of `CC/C(=N\NC(=O)NCc1cccc(O)c1)c1ccc(O)c(C)c1O` is reported as -0.4% (NPM/ALK (Nucleophosmin/ALK tyrosine kinase receptor) (NPM1/ALK, Homo sapiens, UniProt P06748+Q9UM73); enzyme activity, inhibitor; 0.1 µM).
`O=C(c1ccc(Cl)cc1)N(Cc1ccccc1)C1CCCCC1` gave an inhibition of 7.2% (Alpha-2B adrenergic receptor (ADRA2B, Homo sapiens, UniProt P18089); cell-free assay; 10 µM).
The inhibition of `Cc1ccc(Nc2nccc(N(C)c3ccc4c(C)n(C)nc4c3)n2)cc1S(N)(=O)=O` is reported as 11% (Rock2; enzyme activity, inhibitor; 0.3 µM).
For `O=C(O)c1ccc(O)cc1`, the inhibition was 32.2% (PTGS2; enzyme activity, inhibitor; 0.98 µg/mL).
With `CNC(=O)[C@@]12C[C@@H]1[C@@H](n1cnc3c(NC)nc(C#Cc4ccc(Cl)s4)nc31)[C@H](O)[C@@H]2O` the inhibition was 60 to 70% (SIGMAR1; ligand displacement, radioligand; 10 µM).
With `CNC(=O)c1cc(Oc2ccc(NC(=O)Nc3ccc(Cl)c(C(F)(F)F)c3)cc2)ccn1` the inhibition was 44% (Rock2; enzyme activity, inhibitor; 10 µM).
For `Nc1ncnc2c1ncn2[C@@H]1O[C@H](CSCCNC(=O)NCc2ccccc2)[C@@H](O)[C@H]1O`, the inhibition was > 75% (Protein arginine N-methyltransferase 7 (PRMT7, Homo sapiens, UniProt Q9NVM4); enzyme activity, inhibitor, radiometric; 10 µM).
For `COc1cc2c(cc1OC)CN(C(C)CCc1ccc(O)cc1)CC2` (centres unmarked), the inhibition was 34% (SIGMAR1; ligand displacement, radioligand; 0.1 µM).
The inhibition of `C=C[C@@]1(C)C=C2CC[C@@H]3[C@](C)(CCC[C@@]3(C)C(=O)O)[C@H]2CC1` is reported as 7.14% (PTGS2; enzyme activity, inhibitor; 0.49 µg/mL).
With `COc1cc(NC(C)=O)c(Cl)cc1C(=O)Nc1nccs1` the inhibition was -22.1% (Muscarinic acetylcholine receptor M3 (CHRM3, Homo sapiens, UniProt P20309); cell-free assay; 10 µM).
`COc1cc(-c2cc(=O)c3c(O)cc(O)cc3o2)ccc1O` gave an inhibition of 0% (PTGS2; enzyme activity, inhibitor; 0.49 µg/mL).
With `CCN1CCN(Cc2ccc(NC(=O)c3ccc(C)c(Oc4ccnc5[nH]ccc45)c3)cc2C(F)(F)F)CC1` the inhibition was -35.5% (Inositol-tetrakisphosphate 1-kinase (Homo sapiens, UniProt Q13572); target engagement in cells, inhibitor, chemoproteomics; Huh-7; 10 µM).
With `O=c1cc(-c2ccc(O)c(O)c2)oc2cc(O)cc(O)c12` the inhibition was 45% (PTGS2; enzyme activity, inhibitor; 0.49 µg/mL).
`CC(CN(C)C)C(Oc1cccc2ccccc12)c1cccs1` (centres unmarked) gave an inhibition of -4.5% (Sigma intracellular receptor 2 (TMEM97, Homo sapiens, UniProt Q5BJF2); ligand displacement, radioligand; 10 µM).
With `O=C1N=C(N2CCCCN2)S/C1=C\c1ccc(F)cc1O` the inhibition was < 10% (5-hydroxytryptamine receptor 1B (Htr1b, Rattus norvegicus, UniProt P28564); ligand displacement, radioligand; 10 µM).
`COc1ccc(-c2cc(=O)c3c(O)cc(O[C@@H]4O[C@H](CO)[C@@H](O)[C@H](O)[C@H]4O)cc3o2)cc1O` gave an inhibition of 100% (PTGS2; enzyme activity, inhibitor; 7.81 µg/mL).
The inhibition of `CN(C)C1CCN(CC#Cc2nn(C3CCCC3)c3nc(NCc4ccccc4)ncc23)C1` (centres unmarked) is reported as 4% (Dual specificity tyrosine-phosphorylation-regulated kinase 1A (DYRK1A, Homo sapiens, UniProt Q13627); enzyme activity, inhibitor, FRET; 0.1 µM).
